Active and inactive are the calls of the source.
Assays:
[1] = target: T1, Tyrosyl-DNA phosphodiesterase 2 (Homo sapiens, UniProt O95551); assay: Inhibition of recombinant human TDP2 using 18-mer single stranded oligonucleotide DNA as substrate incubated for 15 mins by PAGE assay
T1 sequence (O95551 whole entry): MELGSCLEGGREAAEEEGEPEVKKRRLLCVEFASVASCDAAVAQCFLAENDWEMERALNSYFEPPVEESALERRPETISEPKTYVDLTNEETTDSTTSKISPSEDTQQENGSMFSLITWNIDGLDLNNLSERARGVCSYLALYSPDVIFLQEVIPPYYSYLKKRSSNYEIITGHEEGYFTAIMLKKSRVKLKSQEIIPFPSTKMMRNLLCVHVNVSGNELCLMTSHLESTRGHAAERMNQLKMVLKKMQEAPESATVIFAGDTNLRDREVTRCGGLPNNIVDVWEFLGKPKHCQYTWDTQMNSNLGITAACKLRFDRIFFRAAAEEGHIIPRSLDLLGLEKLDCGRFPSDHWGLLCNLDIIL
Procedure, shortened: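 1 nM TY18 substrate (α³²P-cordycepin-3′-labelled 18-mer ssDNA) with 25 pM recombinant human TDP2, 15 min at room temperature in LMP2 buffer (pH 7.5, 5 mM MgCl₂). Dose–response at 1.4, 4.1, 12.3, 37, 111 μM, resolved on gels. IC50 is mean ± SD of at least three independent experiments.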

[2] = target: T2, Tyrosyl-DNA phosphodiesterase 1 (Homo sapiens, UniProt Q9NUW8); assay: Inhibition of recombinant TDP1 (unknown origin) using 5'-[32P]-labeled single stranded oligonucleotide DNA containing 3'-phophotyrosine (N14Y) as substrate at 111 uM incubated for 15 mins by PAGE assay
[3] = target: T1, Tyrosyl-DNA phosphodiesterase 2; assay: Inhibition of human TDP2 expressed in DT40 cells (TDP2-knockout) using 18-mer single stranded oligonucleotide DNA as substrate incubated for 15 mins by PAGE assay
Procedure, shortened: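 Extract from 1 × 10⁷ TDP2−/− DT40 cells complemented with human TDP2, prepared as the TDP1 extracts. 1 nM TY18 substrate (α³²P-cordycepin-3′-labelled 18-mer) with 5 μg/mL extract ± inhibitor, 15 min at room temperature. Products resolved on gel.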

[4] = Cytotoxicity against chicken DT40 knockout cells expressing human TDP2 after 72 hrs by ATPlite assay; assay type: functional; details: Gallus gallus, DT40, 72 h
Procedure, shortened: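 DT40 cells lacking endogenous TDP2 and complemented with human TDP2, following an earlier protocol. For synergy, the compound was combined with different etoposide concentrations.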

Gallus gallus = species: Gallus gallus; assay: Potentiation of ETP-induced cytotoxicity against chicken DT40 knockout cells expressing human TDP2 after 72 hrs by ATPlite assay; assay type: functional, cell-based
Procedure, shortened: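 DT40 cells lacking endogenous TDP2 and complemented with human TDP2, following an earlier protocol. CC90 is the concentration killing 90% of cells, measured without etoposide. For synergy, the compound was combined with different etoposide concentrations.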

[5] = target: T2, Tyrosyl-DNA phosphodiesterase 1; assay: Inhibition of recombinant TDP1 (unknown origin) using 5'-[32P]-labeled single stranded oligonucleotide DNA containing 3'-phophotyrosine (N14Y) as substrate incubated for 15 mins by PAGE assay
[6] = target: T2, Tyrosyl-DNA phosphodiesterase 1; assay: Inhibition of human TDP1 expressed in DT40 cells (TDP1-knockout) using N14Y single stranded oligonucleotide DNA as substrate incubated for 15 mins by PAGE assay

T2 sequence (Q9NUW8 whole entry): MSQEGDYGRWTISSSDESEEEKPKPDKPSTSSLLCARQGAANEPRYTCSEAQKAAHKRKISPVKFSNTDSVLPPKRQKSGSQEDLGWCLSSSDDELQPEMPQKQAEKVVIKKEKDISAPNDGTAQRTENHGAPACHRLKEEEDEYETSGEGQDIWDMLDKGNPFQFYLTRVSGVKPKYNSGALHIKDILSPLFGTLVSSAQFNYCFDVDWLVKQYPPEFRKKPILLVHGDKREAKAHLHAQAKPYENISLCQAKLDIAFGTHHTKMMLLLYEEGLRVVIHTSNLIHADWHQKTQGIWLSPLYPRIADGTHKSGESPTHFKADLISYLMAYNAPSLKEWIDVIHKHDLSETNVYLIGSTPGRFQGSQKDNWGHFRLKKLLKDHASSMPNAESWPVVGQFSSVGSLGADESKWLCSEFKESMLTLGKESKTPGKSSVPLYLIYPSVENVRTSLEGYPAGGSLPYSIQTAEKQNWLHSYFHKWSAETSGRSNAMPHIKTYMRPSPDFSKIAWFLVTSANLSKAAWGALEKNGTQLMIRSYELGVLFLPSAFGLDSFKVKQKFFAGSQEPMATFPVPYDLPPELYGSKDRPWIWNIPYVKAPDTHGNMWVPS

| Compound | IC50 [1] | inhibition [2] | IC50 [3] | CC90 [4] | Activity (Gallus gallus) | IC50 [5] | IC50 [6] |
| --- | --- | --- | --- | --- | --- | --- | --- |
| O=C1NC(=O)c2ccc(-c3ccco3)c3cccc1c23 | > 111 µM | inactive |  |  |  |  |  |
| O=C1Cc2ccc(C(=O)O)cc2C(=O)N1 | 3 µM | inactive | 5.2 µM | > 50 µM | inactive |  |  |
| O=C1Cc2cc(-c3ccc(C(F)(F)F)cc3)ccc2C(=O)N1 | 3.2 µM | inactive | 2.7 µM |  |  |  |  |
| O=C1Cc2cc(-c3cnc4ccccc4c3)ccc2C(=O)N1 | 9.3 µM | inactive | > 111 µM |  |  |  |  |
| O=C1Cc2cc(-c3cccc(Br)c3)ccc2C(=O)N1 | 8 µM | inactive | 6.5 µM |  |  |  |  |
| COc1ccc(OC)c(-c2ccc3c(c2)CC(=O)NC3=O)c1 | 16 µM | inactive |  |  |  |  |  |
| O=C1Cc2ccc(-c3cccc([N+](=O)[O-])c3)cc2C(=O)N1 | 11 µM | inactive |  |  |  |  |  |
| O=C1Cc2ccc(I)cc2C(=O)N1 | 9.8 µM | inactive |  |  |  |  |  |
| O=C1NC(=O)c2ccc(Br)c3cccc1c23 | > 111 µM | inactive |  |  |  |  |  |
| O=C1Cc2ccc(C(=O)c3cccc([N+](=O)[O-])c3)cc2C(=O)N1 | 5.4 µM | inactive |  |  |  |  |  |
| CCOC(=O)C1C(=O)NC(=O)c2ccc(Br)cc21 (configuration not stated) | 14 µM | inactive |  |  |  |  |  |
| O=C1Cc2cc(-c3cccc([N+](=O)[O-])c3)ccc2C(=O)N1 | 10 µM | inactive | 25 µM |  |  |  |  |
| Nc1ccc(-c2ccc3c(c2)CC(=O)NC3=O)cc1 | 36 µM | inactive | 40 µM |  |  |  |  |
| O=C1Cc2cc(-c3ccco3)ccc2C(=O)N1 | 10 µM |  | 25 µM |  | inactive | > 111 µM | > 111 µM |
| CS(=O)(=O)Nc1cccc(-c2ccc3c(c2)CC(=O)NC3=O)c1 | 18 µM | inactive | 25 µM |  |  |  |  |
| O=C1Cc2cc(-c3cccc(C(=O)O)c3)ccc2C(=O)N1 | 21 µM | inactive | 42 µM |  |  |  |  |
| O=C1Cc2c(cccc2-c2cccc([N+](=O)[O-])c2)C(=O)N1 | > 37 µM | inactive |  |  |  |  |  |
| CC(=O)c1cccc(-c2ccc3c(c2)CC(=O)NC3=O)c1 | 5.5 µM | inactive | 15 µM |  |  |  |  |
| NC(=O)c1cccc(-c2ccc3c(c2)CC(=O)NC3=O)c1 | 16 µM | inactive |  |  |  |  |  |
| O=C1Cc2c(Br)cccc2C(=O)N1 | > 37 µM | inactive |  |  |  |  |  |
| O=C1Cc2cc([N+](=O)[O-])ccc2C(=O)N1 | 19 µM | inactive |  |  |  |  |  |
| O=C1Cc2cc(-c3cccc(-c4ccccc4)c3)ccc2C(=O)N1 | > 111 µM | inactive |  |  |  |  |  |

| Compound | IC50 [1] | inhibition [2] | IC50 [3] | CC90 [4] | Activity (Gallus gallus) | IC50 [5] | IC50 [6] |
| --- | --- | --- | --- | --- | --- | --- | --- |
| O=C1Cc2cc(-c3ccc(Cl)cc3)ccc2C(=O)N1 | 6.4 µM | inactive | 4.5 µM |  |  |  |  |
| O=C1Cc2ccc(-c3ccco3)cc2C(=O)N1 | 13 µM | inactive | 50 µM |  |  |  |  |
| O=C1Cc2ccc(-c3cccnc3)cc2C(=O)N1 | 20 µM | inactive |  |  |  |  |  |
| O=C1Cc2cc(C(F)(F)F)ccc2C(=O)N1 | 7 µM | inactive | 3.5 µM |  |  |  |  |
| O=C1Cc2cc(-c3cccnc3)ccc2C(=O)N1 | 16 µM | inactive | 23 µM |  |  |  |  |
| O=c1[nH]c(=O)c2ccc(-c3ccccc3)cc2[nH]1 | > 111 µM | inactive |  |  |  |  |  |
| O=C1Cc2cc(-c3ccc(F)cc3F)ccc2C(=O)N1 | 4.5 µM | inactive | 5.5 µM |  |  |  |  |
| COc1cccc(OC)c1-c1ccc2c(c1)CC(=O)NC2=O | > 37 µM | inactive |  |  |  |  |  |
| Nc1c2c(nn1-c1ccccc1)CC(=O)NC2=O | > 111 µM | inactive |  |  |  |  |  |
| O=C1Cc2ccc(-c3ccc(Br)cc3)cc2C(=O)N1 | 7.1 µM | inactive |  |  |  |  |  |
| O=C1Cc2cccc(I)c2C(=O)N1 | 7.5 µM | inactive | 2.6 µM |  |  |  |  |
| CS(=O)(=O)Nc1ccc(-c2ccc3c(c2)CC(=O)NC3=O)cc1 | 1.9 µM | inactive | 2.2 µM |  |  |  |  |
| Nc1cccc(-c2ccc3c(c2)CC(=O)NC3=O)c1 | 42 µM | inactive | 55 µM |  |  |  |  |
| O=C1Cc2cc(-c3ccccc3)ccc2C(=O)N1 | 23 µM | inactive | > 111 µM |  |  |  |  |
| O=C1Cc2cc(-c3ccc(F)c(Cl)c3)ccc2C(=O)N1 | 4.1 µM | inactive | 5.3 µM |  |  |  |  |
| O=C1Cc2ccc(-c3ccc(O)cc3)cc2C(=O)N1 | 14 µM | inactive |  |  |  |  |  |
| O=C1Cc2cc(-c3cccc(O)c3)ccc2C(=O)N1 | 13 µM | inactive | 35 µM |  |  |  |  |
| O=C1Cc2cc(-c3ccccc3C(=O)O)ccc2C(=O)N1 | > 111 µM | inactive |  |  |  |  |  |
| CC(=O)Nc1c2c(nn1-c1ccccc1)CC(=O)NC2=O | > 111 µM | inactive |  |  |  |  |  |
| O=C1Cc2cccc(-c3cccc([N+](=O)[O-])c3)c2C(=O)N1 | 19 µM | inactive |  |  |  |  |  |
| O=C1Cc2cc(Br)ccc2C(=O)N1 | 11 µM | inactive |  |  |  |  |  |
| CS(=O)(=O)Nc1cccc(-c2ccc3c(c2)C(=O)NC(=O)C3)c1 | 4.5 µM | inactive |  |  |  |  |  |

| Compound | IC50 [1] | inhibition [2] | IC50 [3] | CC90 [4] | Activity (Gallus gallus) | IC50 [5] | IC50 [6] |
| --- | --- | --- | --- | --- | --- | --- | --- |
| Nc1cccc(-c2ccc3c(c2)C(=O)NC(=O)C3)c1 | > 111 µM | inactive |  |  |  |  |  |
| Nc1c2c(nn1-c1ccc(F)cc1)CC(=O)NC2=O | > 111 µM | inactive |  |  |  |  |  |
| C=CC(=O)Nc1cccc(-c2ccc3c(c2)C(=O)NC(=O)C3)c1 | 11 µM | inactive |  |  |  |  |  |
| O=C1Cc2c(cccc2-c2ccco2)C(=O)N1 | > 111 µM | inactive |  |  |  |  |  |
| O=C1Cc2cc(C(=O)c3cccc([N+](=O)[O-])c3)ccc2C(=O)N1 | 11 µM | inactive |  |  |  |  |  |
| COc1ccc(-c2ccc3c(c2)CC(=O)NC3=O)cc1F | 3 µM | inactive | 4.3 µM |  |  |  |  |
| O=C1Cc2cc(Cc3ccccc3)ccc2C(=O)N1 | > 111 µM | inactive |  |  |  |  |  |
| O=C1Cc2cc(-c3nc4ccccc4s3)ccc2C(=O)N1 | 5.1 µM | inactive | 11 µM | 12 µM | inactive |  |  |
| O=C1Cc2cc(-c3ccco3)ccc2C(=O)N1O | > 111 µM |  |  |  |  | > 111 µM |  |
| O=C1Cc2cc(-c3cccc(Cl)c3)ccc2C(=O)N1 | 5.6 µM | inactive | 3.3 µM |  |  |  |  |
| O=C1Cc2ccccc2C(=O)N1 | 25 µM | inactive |  |  |  |  |  |
| O=C1Cc2cc(-c3ccc(C(=O)O)cc3)ccc2C(=O)N1 | 30 µM | inactive |  |  |  |  |  |
| O=C1Cc2ccc(-c3cccc(Cl)c3)cc2C(=O)N1 | 1.7 µM | inactive | 3.2 µM |  |  |  |  |
| O=C1Cc2cc(C(=O)O)ccc2C(=O)N1 | > 111 µM | inactive |  |  |  |  |  |
| O=C1Cc2ccc(-c3cccc(O)c3)cc2C(=O)N1 | 15 µM | inactive |  |  |  |  |  |
| Nc1c2c(nn1-c1ccccn1)CC(=O)NC2=O | > 111 µM | inactive |  |  |  |  |  |
| O=C1Cc2cc(I)ccc2C(=O)N1 | 7.6 µM | inactive | 9.3 µM | 9.5 µM | inactive |  |  |
| O=C1Cc2ccc(-c3ccco3)cc2C(=O)N1O | > 111 µM | inactive |  |  |  |  |  |
| C=CC(=O)Nc1ccc(-c2ccc3c(c2)CC(=O)NC3=O)cc1 | 10 µM | inactive |  |  |  |  |  |
| O=C1Cc2cccc(-c3cccc(O)c3)c2C(=O)N1 | 26 µM | inactive |  |  |  |  |  |

Reference: ChEMBL document CHEMBL3792345, “Isoquinoline-1,3-diones as Selective Inhibitors of Tyrosyl DNA Phosphodiesterase II (TDP2)” (J Med Chem, 2016)
